Source: ChEMBL document CHEMBL1133861, “A novel class of highly potent, selective, and non-peptidic inhibitor of Ras farnesyltransferase (FTase)” (Bioorg Med Chem Lett, 2001)

What was measured:
[1] = biological target: Geranylgeranyl transferase type I (Homo sapiens, UniProt P49354+P53609); experiment: Inhibition of Geranylgeranyl transferase type I; assay type: protein-complex assay
[2] = biological target: T1, Protein farnesyltransferase (Homo sapiens, UniProt P49354+P49356); experiment: Inhibition of farnesyltransferase activity against H-Ras; assay type: protein-complex assay
Outline: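 FTase (16.6 nM) incubated 30 min at 37 °C with H-Ras substrate, [3H]farnesyl pyrophosphate and serially diluted compound. Buffer: 50 mM HEPES pH 7.4, KCl, MgCl2, ZnCl2, 0.5% N-octylglucoside, 10 mM DTT. Reactions quenched with 10% HCl in ethanol. Farnesylated Ras captured on glass-fiber filters and scintillation counted. IC50 is the concentration halving [3H]FPP incorporation; mean of three experiments.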

EJ [3] = experiment: Percent inhibition of tumor growth relative to control tumors in tumor xenograft nude mice (with p<0.001 compared to control) against EJ at a dose of 40 mg/kg, bid on day 15;Regression.; assay type: functional, organism-based; parameters: dose 40 mg/kg; conditions: Homo sapiens
Outline: (§1)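 Female athymic BALB/c nu/nu mice, 5–7 weeks old, acclimated ≥1 week, inoculated s.c. intrascapularly with 10^7 tumor cells. Tumour volume measured in three dimensions every three days as 1/6·π·L·W·H. At ~100 mm3 mice randomised, 8 per group (Day 0). Dosing by gastric gavage twice daily from Day 1 for 21 days; vehicle 0.9% saline. Ulcerated tumours excluded; Student's t-test.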

EJ [4] = experiment: Percent inhibition of tumor growth relative to control tumors in tumor xenograft nude mice (with p<0.001 compared to control) against EJ at a dose of 60 mg/kg, bid on day 15;Regression.; assay type: functional, organism-based; parameters: dose 60 mg/kg; conditions: Homo sapiens; outline: as §1
[5] = biological target: T1, Protein farnesyltransferase; experiment: Inhibition of farnesyltransferase activity against K-Ras; assay type: protein-complex assay
Outline: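 K-Ras used as acceptor substrate with FTase (16.6 nM) and [3H]FPP plus serially diluted inhibitor, 30 min at 37 °C, in HEPES pH 7.4 buffer with Mg2+, Zn2+, KCl, octylglucoside and DTT. Stopped with acidic ethanol, then filter binding and scintillation counting of labeled K-Ras. IC50 is 50% reduction of [3H]FPP transfer; mean of three determinations.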

EJ [6] = experiment: Percent inhibition of tumor growth relative to control tumors in tumor xenograft nude mice against EJ at a dose of 20 mg/kg, bid on day 15;p<0.001; assay type: functional, Homo sapiens; conditions: Mus musculus, 360 h; outline: as §1
HCT-116 [7] = experiment: Inhibition of anchorage independent growth of human tumor cell line HCT116 K-ras-transformed in soft agar; assay type: functional
Outline: (§2)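 Cells adapted 2–3 days in DMEM + 10% FBS after thawing. Bottom layer 0.5% agar with DMEM/FBS and compound; top layer 0.33% agar with compound, cells at 2–5×10^3 cells/mL. Colonies counted by microscope after two weeks in humidified CO2 incubator. GI50 from plot of % colony growth versus log10 concentration for each cell line.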

EJ [8] = experiment: Inhibition of anchorage independent growth of human tumor cell line EJ H-ras-transformed in soft agar; assay type: functional; outline: as §2
HCT-116 [9] = experiment: Percent inhibition of tumor growth relative to control tumors in tumor xenograft nude mice against HCT116 at a dose of 60 mg/kg, bid on day 21;p<0.001; assay type: functional, Homo sapiens; conditions: Mus musculus, HCT-116, 504 h; outline: as §1
A549 = experiment: Inhibition of anchorage independent growth of human tumor cell line A549 K-ras-transformed in soft agar; assay type: functional; outline: as §2
HT-29 = experiment: Inhibition of anchorage independent growth of human tumor cell line HT-29 K-ras-transformed in soft agar; assay type: functional; outline: as §2
HCT-116 [10] = experiment: Percent inhibition of tumor growth relative to control tumors in tumor xenograft nude mice against HCT116 at a dose of 40 mg/kg, bid on day 21;p<0.001.; assay type: functional, Homo sapiens; conditions: Mus musculus, HCT-116, 504 h; outline: as §1
T-24 = experiment: Inhibition of anchorage independent growth of human tumor cell line T24 H-ras-transformed in soft agar; assay type: functional; outline: as §2

| Compound | IC50 [1] | IC50 [2] | IC50 [5] | other results |
| --- | --- | --- | --- | --- |
| CN1CCN(C(=O)c2cn(Cc3cncn3Cc3ccc4c(c3)OCO4)cc2-c2cccc3ccccc23)CC1 [listing 1 of 3 here] |  |  |  | inhibition (EJ [3]): Regression; inhibition (EJ [4]): Regression |
| CN1CCN(C(=O)c2cn(Cc3cncn3Cc3ccc4c(c3)OCO4)cc2-c2cccc3ccccc23)CC1 [listing 2 of 3 here] | 16000 nM | 0.9 nM |  |  |
| CN1CCN(C(=O)c2cn(Cc3cncn3Cc3ccc4c(c3)OCO4)cc2-c2cccc3ccccc23)CC1 [listing 3 of 3 here] |  |  |  | inhibition in vivo at 20 mg/kg (EJ [6]): 78%; GI50 (HCT-116 [7]): 17.6 nM; GI50 (EJ [8]): 0.56 nM; inhibition in vivo at 60 mg/kg (HCT-116 [9]): 55%; GI50 (A549): 1.2 nM; GI50 (HT-29): 4.5 nM; inhibition in vivo at 40 mg/kg (HCT-116 [10]): 43%; GI50 (T-24): 0.45 nM |
| COCCN(C)C(=O)c1cn(Cc2cncn2Cc2ccc3c(c2)OCO3)cc1-c1cccc2ccccc12 | 10000 nM |  |  |  |

Further lines, with some results ahead:

| IC50 [1] | IC50 [2] | IC50 [5] | Compound | other results |
| --- | --- | --- | --- | --- |
| 12000 nM | 0.9 nM |  | O=C(c1cn(Cc2cncn2Cc2ccc3c(c2)OCO3)cc1-c1cccc2ccccc12)N1CCOCC1 |  |
|  |  | 1830 nM | O=C(c1cn(Cc2c[nH]cn2)cc1-c1cccc2ccccc12)N1CCOCC1 |  |
|  | 1.5 nM | 2.1 nM | O=C(c1cn(Cc2cncn2Cc2ccccc2)cc1-c1cccc2ccccc12)N1CCOCC1 |  |
|  | 2000 nM |  | O=C(c1cn(Cc2cnc[nH]2)cc1-c1ccccc1)N1CCOCC1 |  |
|  | 500 nM |  | CCOC(=O)c1cn(Cc2c[nH]cn2)cc1-c1cccc2ccccc12 |  |
| > 100000 nM | 3 nM | 100 nM | Cn1cncc1Cn1cc(C(=O)N2CCOCC2)c(-c2cccc3ccccc23)c1 |  |
